In the EternaBench riboswitch data:

Tested on: MS2 coat protein
Experiment: apparent Kd, MS2 coat protein; higher = weaker binding; RNA-MaP array; FMN 200 µM where present
Procedure, shortened: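 The apparent Kd comes from binding curves fitted cluster by cluster, filtered, and summarised as a median. Those curves followed SNAP-549-labelled MS2 coat protein from 0.7 or 1.5 nM, doubling to 3 µM, on Illumina sequencing-chip clusters where stalled E. coli RNA polymerase had transcribed the designs, without and then with constant ligand. The buffer was 100 mM Tris-HCl pH 7.5, 80 mM KCl, 4 mM MgCl2, BSA, DTT, yeast tRNA and Tween-20, and green signal was normalised to red-channel RNA signal and control-cluster median Fmax.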

[1] = designed as: OFF switch for flavin mononucleotide, no ligand
[2] = ligand present: flavin mononucleotide, designed as: OFF switch for flavin mononucleotide
[3] = designed as: ON switch for flavin mononucleotide, no ligand
[4] = ligand present: flavin mononucleotide, designed as: ON switch for flavin mononucleotide

| Sequence | apparent Kd [1] [µM] | apparent Kd [2] [µM] | apparent Kd [3] [µM] | apparent Kd [4] [µM] |
| --- | --- | --- | --- | --- |
| CUUAAACAUGAGGAUCACCCAUGUGAGGAUAUGAUGCGAAUAAAGAAAGAAGAAAGCAUCAGAAGGCACAUAUG | 0.0869 | 0.236 |  |  |
| UUGCGGUAGGAGAAGGACAGAGGCUUCAUUACAUACAUGAGGAUCACCCAUGUAGGAUAUCCUACCUCACGCGGCCUCCUCCUG | 0.0069 | 0.0103 |  |  |
| CACGAGCUAGGAUAUACAUGAGGAUCACCCAUGUAAGUCAUGCGGUCACAUCUGACAGGUAGAAGGAGCGCGUC | 0.0393 | 0.126 |  |  |
| CUUCGUAUAGAGGAUAUAGGAUACGAAAGUGUCCUAGAAGGCUGUACAUGAGGAUCACCCAUGUACUUCAGAUC | 0.0132 | 0.0164 |  |  |
| AAUUACAUGUAGAAGGUACUUUCAUAAGUGUUGUAAGGAUAUACCAAUUUAUUAGUUUUAAAGAUACAUGAGGAUCACCCAUGU |  |  | 0.00859 | 0.00818 |
| UAAAUGUGAGGAUAUUCGAUGAACUCGGAGACGAGUUUAUCGGAGAAGGCACAUGAGGAUCACCCAUGUUCCUU | 0.0223 | 0.225 |  |  |
| AGACGGAGCAGAGGAUAUACAUGAGGAUCACCCAUGUAAGAUCUCCAGGAAACUGGAGAUCAAAUGUAGAAGGCUGCUCCGUCA | 0.0178 | 0.0558 |  |  |
| CUUUCGUGAGGAUAUGAAAAUUCGAUCGUGAGAUCGAGGCUACAGAAGGCACAUGAGGAUCACCCAUGUUCCUC | 0.0315 | 0.32 |  |  |
| UUUUUACAUGAGGAUCACCCAUGUCAGGAUAUUCUUAUAUUUUAUUAUUUUAUUUUUUGAAGAAGGGACUAUUA | 0.118 | 0.0704 |  |  |
| GUAGCUUUCCGAGGAUAUUCAUACCGGAAACGGACAUGAGGAUCACCCAUGUGGCGAAAGCCUUGGGAGAAGGCGGAAAGCUAC |  |  | 0.446 | 0.0234 |
| GUGUGCUGAGGAUAUACACAGGAAUAGAAGAUAAGAUAAUCACAUGAGGAUCACCCAUGUAGAAGGCAGAGUGU | 0.0152 | 0.0173 |  |  |
| ACUGUCCGAGAGAAGGGAACAUGAGGAUCACCCAUGUUACCUCACCUGGUGACGGAACUCCAAGUUCAGGAUAUCUCGAGCGGC | 0.00485 | 0.00598 |  |  |
| GUGGUUGUCGUAGGAUAUGUAGGAUAUUCCUACAUGAGGAUCACCCAUGUUCGCAUGGAAGAAUGACAGAAGGACGAUGACCAU |  |  | 0.33 | 0.0826 |
| UGAUCUAUGUAGAAGGCCCAUAUCUGUAUUUAGGGAGGAUAUACAUGAGGAUCACCCAUGUGUAGAGCUGGUGGACUGGUCAGC | 0.0878 | 0.183 |  |  |
| GUCAGCUCGUGAGGAUAUACAACACUGCUUCGGCAGUAUAUUAAGAUCACAUGAGGAUCACCCAUGUAGAAGGCACGAGCUGAU | 0.015 | 0.284 |  |  |
| CGAUAGGACAGAGGAUAUACACAUGAGGAUCACCCAUGUGAUUUCAACGCGAAAGCGCCAAACAUGUAGAAGGCUGUCCUAUCG | 0.0259 | 0.0164 |  |  |
| ACAUGGUAUGUCAGGAUAUCUAACCGCAACGUUCUAGAGAAGGGACAUGAGGAUCACCCAUGUACGUUGUAAGA | 0.0543 | 0.117 |  |  |
| AAUUUUUAACAGAAGGCGUUUAUAGUUAAGUUACGAGGAUAUGUUUUACAUGAGGAUCACCCAUGUUACUAGGGUAGUAUAUAU |  |  | 0.0424 | 0.0307 |
| UAAACGUUCUAGAAGGUGCUUUUGUUAAACAAGCAAGGAUAUAGACAUGAGGAUCACCCAUGUCUUUGAGACAUCGACAUACUU | 0.00841 | 0.00914 |  |  |
| GCCAGAGCAGGAUAUUCAAUAUCACACAUGAGGAUCACCCAUGUCUAUCGAAAGAUAGAGGGAGAAGGGCUCUGGC | 0.0643 | 0.0183 |  |  |
| AAACAGGGAGGAUAUACAUAGAUCCUCUAACCUAAUAGGUCACAUGAGGAUCACCCAUGUAGAAGGCCCUUAGG | 0.0124 | 0.0122 |  |  |
| UAUAUAUAGUAAGGAUAUGUAAUUAUUUUAUCAACAGAAGGUACUGACAUGAGGAUCACCCAUGUUUUAGUGUGGGCAUGUAGA | 0.0879 | 0.111 |  |  |
| AAAUUCUGAGGAUAUCGAUGUUUGUACAUGAGGAUCACCCAUGUCCUUUUUAUUUUUUCCCGAGAAGGCAGUGUAU | 0.045 | 0.0353 |  |  |
